In paper PMC3557599 (Toxicology and applied pharmacology, 2012):
Where two headings read alike, the source gives them in different places.

Assays:
[1] = Reaction with GSH in the presence of filtered rat liver cytosol; type: in vitro ADME; conditions: for Half-life +GSH + Cytosol: 0.459 mM compound, 1.53 mM GSH, filtered rat liver cytosol 2 mg/mL, 37°C; for reduction of half-life in the presence of liver cytosol: +GSH + cytosol vs +GSH alone
In short: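 Rat liver cytosol came from male Sprague-Dawley rats (180–225 g). It was filtered three times through centrifugal filters with pH 7.4 phosphate buffer to strip GSH and small molecules, and protein was measured by Lowry. Test compound (0.459 mM), GSH (1.53 mM) and cytosol (2 mg/mL) were incubated at 37°C. Aliquots were taken every 2.5 or 5 min, TFA-acidified, and run on C18 HPLC with UV detection. Diastereomer half-lives came from first-order kinetics.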

[2] = system: rats; conditions: 230 µmol/kg b.w. ref Lash et al., 1994; cited from earlier work
[3] = system: male Sprague-Dawley rats; type: in vivo, rat; conditions: 230 µmol/kg b.w. i.p.; for BUN levels compared to control (saline-treated) rats / AST and ALT levels: 24 h after dosing; for AST and ALT levels: vs saline-treated rats; for Urine protein/creatinine ratio: vs saline; for urine volume: saline-treated rats 0.20 ± 0.04 dL; for nephrotoxicity based on the biochemical endpoints assayed: equimolar comparison
[4] = system: kidneys of male rats; test: Kidney histopathology, grading of tubular necrosis in inner and outer zone; type: in vivo, rat; conditions: 230 µmol/kg b.w. i.p., 24 h post treatment
[5] = Reactivity toward GSH in phosphate buffer pH 7.4 at 37°C; type: physicochemical
In short: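 Test compound (0.459 mM) and GSH (1.53 mM) were incubated in 0.1 M KH2PO4/0.1 M KCl/5 mM Na2EDTA, pH 7.4, in a shaking bath at 37°C. Aliquots were taken every 5–10 min for up to 60 min and TFA-acidified. Analysis was C18 HPLC with an acetonitrile/0.1% TFA gradient, reading UV 220 nm for sulfoxide loss and 260 nm for products. Diastereomer half-lives came from first-order kinetics. Conjugates (3 mM compound, 10 mM GSH, 1 h) were isolated and identified by positive-ESI LC/MS-TOF.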

[6] = ref Commandeur et al., 1991; cited from earlier work
[7] = system: isolated rat renal proximal tubule cells; conditions: cited from earlier work

Compound | Half-life +GSH + Cytosol [1] [min] | reduction of half-life in the presence of liver cytosol [1] [fold] | BUN levels compared to control (saline-treated) rats [3] | kidney region primarily affected by lesions [4] | reaction with GSH (formation of glutathione conjugates) [5] | further results
CC(=O)N[C@@H](C[S+]([O-])C(Cl)=CCl)C(=O)O (single isomer, unassigned) [NA-DCVCS I, N-acetyl-S-(1,2-dichlorovinyl)-L-cysteine sulfoxide] | 5.4 | 2 | – | – | – | –
CC(=O)N[C@@H](C[S+]([O-])C(Cl)=CCl)C(=O)O (single isomer, unassigned) [NA-DCVCS II, N-acetyl-S-(1,2-dichlorovinyl)-L-cysteine sulfoxide] | 2.3 | 10 | – | – | – | –
N[C@@H](CSC(Cl)=CCl)C(=O)O [DCVC, S-(1,2-dichlorovinyl)-L-cysteine] | – | – | – | – | – | kidney histopathology [2]: scattered, patchy foci of tubular necrosis
CC(=O)N[C@@H](CSC(Cl)=CCl)C(=O)O [NA-DCVC, N-Acetyl-S-(1,2-dichlorovinyl)-L-cysteine] | – | – | approximately 3 fold | cortico-medullary proximal tubules (S2–S3 segments) | not reactive with GSH | Urinary excretion of glucose over 24 h compared to saline-treated rats [3]: 113 fold; AST and ALT levels [3]: not different from saline-treated rats; Urine protein/creatinine ratio ([3]; 24 h urine): elevated; urine volume ([3]; 24 h urine): 0.32 ± 0.11 dL; nephrotoxicity based on the biochemical endpoints assayed [3]: less nephrotoxic than DCVCS; mutagenicity in the Ames test [6]: strong mutagen; cytotoxicity ([7]; isolated rat proximal tubule cells ref Commandeur et al., 1991): less cytotoxic then DCVC
CC(=O)N[C@@H](C[S+]([O-])C(Cl)=CCl)C(=O)O (stereo partly drawn) [NA-DCVCS, N-acetyl-S-(1,2-dichlorovinyl)-L-cysteine sulfoxide] | – | – | approximately 3 fold | cortico-medullary proximal tubules (S2–S3 segments) | the corresponding glutathione conjugates were detected | Urinary excretion of glucose over 24 h compared to saline-treated rats [3]: 89 fold; AST and ALT levels [3]: not different from saline-treated rats; Urine protein/creatinine ratio ([3]; 24 h urine): elevated; nephrotoxicity based on the biochemical endpoints assayed [3]: less nephrotoxic than DCVCS; cytotoxicity ([7]; isolated rat renal proximal tubule cells ref Werner et al., 1996): more cytotoxic than NA-DCVC
S-(1,2-dichlorovinyl)-L-cysteine sulfoxide [DCVCS I, reference compound] | 1.4 | 10 | – | – | – | –
S-(1,2-dichlorovinyl)-L-cysteine sulfoxide [DCVCS II, reference compound] | 3.1 | 2 | – | – | – | –
S-(1,2-dichlorovinyl)-L-cysteine sulfoxide [DCVCS, reference compound] | – | – | 7 fold | outer cortical proximal tubules (S1–S2 segments) | the corresponding glutathione conjugates were detected | anuric rats ([3]; 24 h): two out of the four; Glucose excretion ([3]; 24 h urine, rats anuric or producing little urine): not different than saline-treated rats; urine volume ([3]; 24 h urine): 0.05 ± 0.07 dL
